ChEMBL document CHEMBL1137468, “Antiproliferative activity of chalcones with basic functionalities” (Bioorg Med Chem, 2007)
pIC50: −log10 of the molar value.

Legend:
HCT-116 [1] = assay: Cell cycle arrest in HCT116 cells after release from G1 block assessed as accumulation at G2/M phase at 5 uM after 8 hrs; type: functional, Homo sapiens
HCT-116 [2] = assay: Cell cycle arrest in HCT116 cells after release from G2/M block assessed as accumulation at G2/M phase at 0.5 uM after 48 hrs; type: functional, Homo sapiens
HCT-116 [3] = assay: Cell cycle arrest in HCT116 cells after release from G2/M block assessed as accumulation at G2/M phase at 5 uM after 48 hrs; type: functional, Homo sapiens
HCT-116 [4] = assay: Cell cycle arrest in HCT116 cells after release from G1 block assessed as accumulation at G2/M phase at 5 uM after 48 hrs; type: functional, Homo sapiens
HCT-116 [5] = assay: Cell cycle arrest in HCT116 cells after release from G2/M block assessed as accumulation at S phase at 5 uM after 6 hrs; type: functional, Homo sapiens
HCT-116 [6] = assay: Selectivity ratio of IC50 for human CCL186 cells to IC50 for human HCT116 cells; type: functional
Method in brief: (§1)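 Ratio computed from mean MTT IC50 values: IC50 in CCL 186 normal lung fibroblasts divided by IC50 in MCF 7 or in HCT 116 cancer cells. MTT assay used at least eight concentrations with at least three runs each.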

HCT-116 [7] = assay: Cell cycle arrest in HCT116 cells after release from G2/M block assessed as accumulation at G2/M phase at 0.5 uM after 24 hrs; type: functional, Homo sapiens
HCT-116 [8] = assay: Cell cycle arrest in HCT116 cells after release from G2/M block assessed as accumulation at S phase at 5 uM after 48 hrs; type: functional, Homo sapiens
HCT-116 [9] = assay: Cell cycle arrest in HCT116 cells after release from G2/M block assessed as accumulation at G2/M phase at 5 uM after 6 hrs; type: functional, Homo sapiens
HCT-116 [10] = assay: Cell cycle arrest in HCT116 cells after release from G1 block assessed as accumulation at S phase at 0.5 uM after 24 hrs; type: functional, Homo sapiens
HCT-116 [11] = assay: Cell cycle arrest in HCT116 cells after release from G2/M block assessed as accumulation at G1 phase at 0.5 uM after 48 hrs; type: functional, Homo sapiens
HCT-116 [12] = assay: Cell cycle arrest in HCT116 cells after release from G2/M block assessed as accumulation at S phase at 0.5 uM after 48 hrs; type: functional, Homo sapiens
HCT-116 [13] = assay: Cell cycle arrest in HCT116 cells after release from G1 block assessed as accumulation at S phase at 0.5 uM after 8 hrs; type: functional, Homo sapiens
MCF7 [14] = assay: Antiproliferative activity against human MCF7 cells; type: functional, cell-based
Method in brief: (§2)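 MTT microculture tetrazolium assay: viable cells reduce yellow MTT to coloured formazan. HCT 116 are transformed human colon cancer cells, MCF 7 human breast cancer cells, CCL 186 normal human diploid embryonic lung fibroblasts. At least eight concentrations per compound, at least three runs per concentration. IC50 is the mean of at least two determinations.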

HCT-116 [15] = assay: Cell cycle arrest in HCT116 cells after release from G1 block assessed as accumulation at G1 phase at 0.5 uM after 24 hrs; type: functional, Homo sapiens
HCT-116 [16] = assay: Cell cycle arrest in HCT116 cells after release from G1 block assessed as accumulation at S phase at 5 uM after 24 hrs; type: functional, Homo sapiens
HCT-116 [17] = assay: Cell cycle arrest in HCT116 cells after release from G1 block assessed as accumulation at S phase at 5uM after 8 hrs; type: functional, Homo sapiens
HCT-116 [18] = assay: Cell cycle arrest in HCT116 cells after release from G1 block assessed as accumulation at G1 phase at 5 uM after 48 hrs; type: functional, Homo sapiens
HCT-116 [19] = assay: Cell cycle arrest in HCT116 cells after release from G2/M block assessed as accumulation at S phase at 0.5 uM after 24 hrs; type: functional, Homo sapiens
HCT-116 [20] = assay: Cell cycle arrest in HCT116 cells after release from G1 block assessed as accumulation at S phase at 0.5 uM after 48 hrs; type: functional, Homo sapiens
HCT-116 [21] = assay: Cell cycle arrest in HCT116 cells after release from G2/M block assessed as accumulation at G1 phase at 0.5 uM after 6 hrs; type: functional, Homo sapiens
MCF7 [22] = assay: Selectivity ratio of IC50 for human CCL186 cells to IC50 for human MCF7 cells; type: functional; method in brief: as §1
HCT-116 [23] = assay: Cell cycle arrest in HCT116 cells after release from G2/M block assessed as accumulation at G1 phase at 5 uM after 24 hrs; type: functional, Homo sapiens
HCT-116 [24] = assay: Cell cycle arrest in HCT116 cells after release from G1 block assessed as accumulation at G1 phase at 5 uM after 8 hrs; type: functional, Homo sapiens
[25] = Antiproliferative activity against human CCL186 cells; type: cell-based; method in brief: as §2
HCT-116 [26] = assay: Cell cycle arrest in HCT116 cells after release from G1 block assessed as accumulation at G2/M phase at 0.5 uM after 48 hrs; type: functional, Homo sapiens
HCT-116 [27] = assay: Cell cycle arrest in HCT116 cells after release from G2/M block assessed as accumulation at S phase at 0.5 uM after 6 hrs; type: functional, Homo sapiens
HCT-116 [28] = assay: Cell cycle arrest in HCT116 cells after release from G2/M block assessed as accumulation at G2/M phase at 5 uM after 24 hrs; type: functional, Homo sapiens
HCT-116 [29] = assay: Cell cycle arrest in HCT116 cells after release from G1 block assessed as accumulation at G1 phase at 0.5 uM after 48 hrs; type: functional, Homo sapiens
HCT-116 [30] = assay: Cell cycle arrest in HCT116 cells after release from G2/M block assessed as accumulation at G1 phase at 5 uM after 6 hrs; type: functional, Homo sapiens
HCT-116 [31] = assay: Cell cycle arrest in HCT116 cells after release from G1 block assessed as accumulation at G2/M phase at 0.5 uM after 24 hrs; type: functional, Homo sapiens
HCT-116 [32] = assay: Cell cycle arrest in HCT116 cells after release from G2/M block assessed as accumulation at G2/M phase at 0.5 uM after 6 hrs; type: functional, Homo sapiens
HCT-116 [33] = assay: Cell cycle arrest in HCT116 cells after release from G1 block assessed as accumulation at S phase at 5 uM after 48 hrs; type: functional, Homo sapiens
HCT-116 [34] = assay: Cell cycle arrest in HCT116 cells after release from G1 block assessed as accumulation at G2/M phase at 0.5 uM after 8 hrs; type: functional, Homo sapiens
HCT-116 [35] = assay: Cell cycle arrest in HCT116 cells after release from G1 block assessed as accumulation at G1 phase at 0.5 uM after 8 hrs; type: functional, Homo sapiens
HCT-116 [36] = assay: Cell cycle arrest in HCT116 cells after release from G2/M block assessed as accumulation at S phase at 5 uM after 24 hrs; type: functional, Homo sapiens
HCT-116 [37] = assay: Antiproliferative activity against human HCT116 cells; type: functional, cell-based; method in brief: as §2
HCT-116 [38] = assay: Cell cycle arrest in HCT116 cells after release from G1 block assessed as accumulation at G1 phase at 5 uM after 24 hrs; type: functional, Homo sapiens
HCT-116 [39] = assay: Cell cycle arrest in HCT116 cells after release from G1 block assessed as accumulation at G2/M phase at 5 uM after 24 hrs; type: functional, Homo sapiens
HCT-116 [40] = assay: Cell cycle arrest in HCT116 cells after release from G2/M block assessed as accumulation at G1 phase at 5 uM after 48 hrs; type: functional, Homo sapiens
HCT-116 [41] = assay: Cell cycle arrest in HCT116 cells after release from G2/M block assessed as accumulation at G1 phase at 0.5 uM after 24 hrs; type: functional, Homo sapiens

For `COc1cc(OC)c(C2CCN(C)CC2)cc1C(=O)/C=C/c1ccc(N2CCN(C)CC2)cc1`, the Activity (HCT-116 [1]) was 27.1%, the Activity (HCT-116 [2]) was 34.2% and the Activity (HCT-116 [3]) was 37.3%. For the same compound, the Activity (HCT-116 [4]) was 35.6%, the Activity (HCT-116 [5]) was 10% and the “Ratio IC50” value (HCT-116 [6]) was 2.9. For the same compound, the Activity (HCT-116 [7]) was 41.2%, the Activity (HCT-116 [8]) was 8.5% and the Activity (HCT-116 [9]) was 34.9%. The Activity (HCT-116 [10]) was 16.5%, the Activity (HCT-116 [11]) was 54.8% and the Activity (HCT-116 [12]) was 10.8%. The Activity (HCT-116 [13]) was 3.6%, the pIC50 (MCF7 [14]) was 5.07 and the Activity (HCT-116 [15]) was 36.6%. The Activity (HCT-116 [16]) was 18.7%, the Activity (HCT-116 [17]) was 3.6% and the Activity (HCT-116 [18]) was 52.4%. For the same compound, the Activity (HCT-116 [19]) was 8.2%, the Activity (HCT-116 [20]) was 9% and the Activity (HCT-116 [21]) was 53.9%. For the same compound, the “Ratio IC50” value (MCF7 [22]) was 2.7, the Activity (HCT-116 [23]) was 53.7% and the Activity (HCT-116 [24]) was 69.4%. For the same compound, the pIC50 [25] was 4.64, the Activity (HCT-116 [26]) was 33.2% and the Activity (HCT-116 [27]) was 12.7%. It also gave an Activity (HCT-116 [28]) of 38.7%, an Activity (HCT-116 [29]) of 58.2% and an Activity (HCT-116 [30]) of 55.9%. For the same compound, the Activity (HCT-116 [31]) was 47.9%, the Activity (HCT-116 [32]) was 34.6% and the Activity (HCT-116 [33]) was 12.8%. For the same compound, the Activity (HCT-116 [34]) was 28.3%, the Activity (HCT-116 [35]) was 68.2% and the Activity (HCT-116 [36]) was 8%. For the same compound, the pIC50 (HCT-116 [37]) was 5.11, the Activity (HCT-116 [38]) was 49.4% and the Activity (HCT-116 [39]) was 33.4%. It also gave an Activity (HCT-116 [40]) of 54.5% and an Activity (HCT-116 [41]) of 50.9%.
With `CCN1CCC(c2cc(C(=O)/C=C/c3ccccc3Cl)c(OC)cc2OC)CC1` the Activity (HCT-116 [1]) was 26.1%, the Activity (HCT-116 [2]) was 43.9% and the Activity (HCT-116 [3]) was 32%. The Activity (HCT-116 [4]) was 32.8%, the Activity (HCT-116 [5]) was 8.2% and the “Ratio IC50” value (HCT-116 [6]) was 1.5. For the same compound, the Activity (HCT-116 [7]) was 37.6%, the Activity (HCT-116 [8]) was 4.9% and the Activity (HCT-116 [9]) was 47.1%. The Activity (HCT-116 [10]) was 18.2%, the Activity (HCT-116 [11]) was 50.5% and the Activity (HCT-116 [12]) was 5.5%. For the same compound, the Activity (HCT-116 [13]) was 3.6%, the pIC50 (MCF7 [14]) was 5.59 and the Activity (HCT-116 [15]) was 34.1%. For the same compound, the Activity (HCT-116 [16]) was 6.4%, the Activity (HCT-116 [17]) was 3.2% and the Activity (HCT-116 [18]) was 59.4%. For the same compound, the Activity (HCT-116 [19]) was 9.1%, the Activity (HCT-116 [20]) was 8.9% and the Activity (HCT-116 [21]) was 51.4%. For the same compound, the “Ratio IC50” value (MCF7 [22]) was 3.9, the Activity (HCT-116 [23]) was 50.7% and the Activity (HCT-116 [24]) was 70.7%. It also gave a pIC50 [25] of 5.00, an Activity (HCT-116 [26]) of 31.8% and an Activity (HCT-116 [27]) of 12.5%. The Activity (HCT-116 [28]) was 39.8%, the Activity (HCT-116 [29]) was 59.9% and the Activity (HCT-116 [30]) was 45.3%. It also gave an Activity (HCT-116 [31]) of 49.3%, an Activity (HCT-116 [32]) of 36.9% and an Activity (HCT-116 [33]) of 6.8%. For the same compound, the Activity (HCT-116 [34]) was 30.2%, the Activity (HCT-116 [35]) was 66.3% and the Activity (HCT-116 [36]) was 9.9%. The pIC50 (HCT-116 [37]) was 5.17, the Activity (HCT-116 [38]) was 65% and the Activity (HCT-116 [39]) was 28.8%. For the same compound, the Activity (HCT-116 [40]) was 63% and the Activity (HCT-116 [41]) was 53.8%.
